{"source": "ChEMBL document CHEMBL4393708", "about": "“Pyridinylimidazoles as dual glycogen synthase kinase 3β/p38α mitogen-activated protein kinase inhibitors” (Eur J Med Chem, 2019)", "key": {"[1]": {"molecular_target": "High affinity nerve growth factor receptor (Homo sapiens) (UniProt P04629)", "assay": "Inhibition of human recombinant TRKA at 1 uM using Ulight-Poly GAT[EAY(1:1:1)]n as substrate measured after 10 mins in presence of ATP by LANCE assay relative to control", "outline": "(§1)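 Kinase panel run by an outside provider (Eurofins Cerep) in a LANCE assay, single test concentration of 1 µM, results as percent inhibition.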"}, "[2]": {"molecular_target": "Protein kinase C beta type (Homo sapiens) (UniProt P05771)", "assay": "Inhibition of human recombinant PKCbeta at 1 uM using CREBtide as substrate measured after 15 mins in presence of ATP by LANCE assay relative to control", "outline": "as §1"}, "[3]": {"molecular_target": "Fibroblast growth factor receptor 2 (Homo sapiens) (UniProt P21802)", "assay": "Inhibition of human recombinant FGFR2 at 1 uM using Ulight-CAGAGAIETDKEYYTVKD as substrate measured after 15 mins in presence of ATP by LANCE assay relative to control", "outline": "as §1"}, "[4]": {"molecular_target": "T1, Glycogen synthase kinase-3 beta (Homo sapiens, UniProt P49841)", "T1 sequence (P49841 whole entry)": "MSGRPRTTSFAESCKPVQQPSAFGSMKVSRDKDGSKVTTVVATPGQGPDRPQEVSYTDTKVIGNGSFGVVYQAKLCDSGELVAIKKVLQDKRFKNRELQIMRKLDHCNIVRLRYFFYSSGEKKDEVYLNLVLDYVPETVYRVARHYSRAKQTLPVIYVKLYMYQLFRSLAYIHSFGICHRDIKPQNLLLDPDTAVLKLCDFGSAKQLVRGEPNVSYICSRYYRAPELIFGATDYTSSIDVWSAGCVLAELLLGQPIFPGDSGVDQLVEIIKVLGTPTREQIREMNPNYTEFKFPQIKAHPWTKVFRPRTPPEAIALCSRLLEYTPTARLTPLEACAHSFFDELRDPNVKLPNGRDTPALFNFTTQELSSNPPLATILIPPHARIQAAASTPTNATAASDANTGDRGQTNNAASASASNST", "assay": "Competitive inhibition of human recombinant full length GSK3beta using YRRAAVPPSPSLSRHSSPHQ(pS)EDEEE as substrate preincubated with enzyme for 10 mins followed by substrate and 25 uM ATP addition measured after 60 mins by ADP-Glo luminescence assay", "outline": "(§2)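 Compounds in serial dilutions were preincubated with kinase for 10 min at rt. Substrate/ATP was then added and the reaction ran 60 min at rt. ADP-Glo reagent 60 min, detection reagent 30 min, then luminescence read (500 ms integration).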"}, "[5]": {"molecular_target": "Interleukin-1 receptor-associated kinase 4 (Homo sapiens) (UniProt Q9NWZ3)", "sequence (Q9NWZ3 whole entry)": "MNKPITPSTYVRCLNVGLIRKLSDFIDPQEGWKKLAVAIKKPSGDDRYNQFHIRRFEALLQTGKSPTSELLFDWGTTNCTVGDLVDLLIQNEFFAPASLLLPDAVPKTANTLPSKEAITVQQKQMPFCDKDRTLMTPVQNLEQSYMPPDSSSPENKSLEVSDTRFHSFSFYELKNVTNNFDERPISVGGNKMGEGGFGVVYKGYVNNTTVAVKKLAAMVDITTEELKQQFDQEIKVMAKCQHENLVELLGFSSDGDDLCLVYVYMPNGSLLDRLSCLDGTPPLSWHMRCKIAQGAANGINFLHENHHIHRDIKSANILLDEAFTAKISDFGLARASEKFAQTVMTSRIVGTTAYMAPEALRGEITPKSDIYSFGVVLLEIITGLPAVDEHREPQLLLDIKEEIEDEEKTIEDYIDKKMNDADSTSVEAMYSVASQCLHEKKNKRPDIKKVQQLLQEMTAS", "assay": "Inhibition of human recombinant IRAK4 at 1 uM using Ulight-FLGFTYVAP as substrate measured after 90 mins in presence of ATP by LANCE assay relative to control", "outline": "as §1"}, "[6]": {"molecular_target": "MAP kinase-activated protein kinase 2 (Homo sapiens) (UniProt P49137)", "sequence (P49137 whole entry, looked up)": "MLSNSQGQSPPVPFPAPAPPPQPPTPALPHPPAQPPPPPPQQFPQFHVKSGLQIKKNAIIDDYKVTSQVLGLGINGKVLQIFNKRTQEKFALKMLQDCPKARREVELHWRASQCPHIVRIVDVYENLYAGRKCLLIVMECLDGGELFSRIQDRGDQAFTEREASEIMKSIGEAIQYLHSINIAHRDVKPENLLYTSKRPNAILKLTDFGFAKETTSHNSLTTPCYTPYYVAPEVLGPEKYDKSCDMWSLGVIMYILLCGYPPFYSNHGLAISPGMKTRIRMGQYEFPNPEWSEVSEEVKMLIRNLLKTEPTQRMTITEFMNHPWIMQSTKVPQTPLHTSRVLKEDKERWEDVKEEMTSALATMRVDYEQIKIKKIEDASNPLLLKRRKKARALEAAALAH", "assay": "Inhibition of human recombinant MAPKAPK2 at 1 uM using CREBtide as substrate measured after 15 mins in presence of ATP by LANCE assay relative to control", "outline": "as §1"}, "[7]": {"assay": "Ratio of drug concentration in RjOrl:Swiss CD-1 mouse brain at 10 mg/kg, iv to IC50 for p38alpha MAPK (unknown origin)", "format": "ADME, organism-based", "settings": "in vivo", "outline": "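Adult male mice received a single 10 mg/kg intravenous dose. After the final plasma sample at 2 h, the mice were sacrificed and brains dissected. Brain concentration was measured by LC-MS and related to the in vitro IC50 values for GSK3β and p38α.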"}, "[8]": {"molecular_target": "Hepatocyte growth factor receptor (Homo sapiens) (UniProt P08581)", "assay": "Inhibition of human recombinant MET at 1 uM using Ulight-CAGAGAIETDKEYYTVKD as substrate measured after 60 mins in presence of ATP by LANCE assay relative to control", "outline": "as §1"}, "CYP2C9": {"molecular_target": "CYP2C9 (Homo sapiens, UniProt P11712)", "sequence (P11712 whole entry)": "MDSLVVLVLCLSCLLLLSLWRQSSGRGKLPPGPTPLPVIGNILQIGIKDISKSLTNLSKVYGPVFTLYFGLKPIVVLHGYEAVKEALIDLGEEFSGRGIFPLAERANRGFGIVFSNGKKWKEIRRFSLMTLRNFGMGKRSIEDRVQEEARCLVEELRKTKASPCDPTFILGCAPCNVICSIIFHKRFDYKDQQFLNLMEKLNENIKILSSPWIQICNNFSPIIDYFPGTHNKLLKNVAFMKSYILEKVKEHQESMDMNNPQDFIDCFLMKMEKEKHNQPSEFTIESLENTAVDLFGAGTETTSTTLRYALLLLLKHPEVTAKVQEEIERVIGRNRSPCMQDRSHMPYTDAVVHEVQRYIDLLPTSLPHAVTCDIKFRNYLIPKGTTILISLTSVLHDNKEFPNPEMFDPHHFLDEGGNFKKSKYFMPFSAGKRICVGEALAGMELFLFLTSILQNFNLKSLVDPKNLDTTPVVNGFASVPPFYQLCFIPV", "assay": "Inhibition of human recombinant CYP2C9 expressed in baculovirus infected insect cells using OOMR as substrate at 10 uM in presence of NADPH by fluorimetric analysis relative to control", "format": "ADME", "settings": "probe OOMR"}, "[9]": {"molecular_target": "Tyrosine-protein kinase ABL1 (Homo sapiens) (UniProt P00519)", "sequence (P00519 whole entry)": "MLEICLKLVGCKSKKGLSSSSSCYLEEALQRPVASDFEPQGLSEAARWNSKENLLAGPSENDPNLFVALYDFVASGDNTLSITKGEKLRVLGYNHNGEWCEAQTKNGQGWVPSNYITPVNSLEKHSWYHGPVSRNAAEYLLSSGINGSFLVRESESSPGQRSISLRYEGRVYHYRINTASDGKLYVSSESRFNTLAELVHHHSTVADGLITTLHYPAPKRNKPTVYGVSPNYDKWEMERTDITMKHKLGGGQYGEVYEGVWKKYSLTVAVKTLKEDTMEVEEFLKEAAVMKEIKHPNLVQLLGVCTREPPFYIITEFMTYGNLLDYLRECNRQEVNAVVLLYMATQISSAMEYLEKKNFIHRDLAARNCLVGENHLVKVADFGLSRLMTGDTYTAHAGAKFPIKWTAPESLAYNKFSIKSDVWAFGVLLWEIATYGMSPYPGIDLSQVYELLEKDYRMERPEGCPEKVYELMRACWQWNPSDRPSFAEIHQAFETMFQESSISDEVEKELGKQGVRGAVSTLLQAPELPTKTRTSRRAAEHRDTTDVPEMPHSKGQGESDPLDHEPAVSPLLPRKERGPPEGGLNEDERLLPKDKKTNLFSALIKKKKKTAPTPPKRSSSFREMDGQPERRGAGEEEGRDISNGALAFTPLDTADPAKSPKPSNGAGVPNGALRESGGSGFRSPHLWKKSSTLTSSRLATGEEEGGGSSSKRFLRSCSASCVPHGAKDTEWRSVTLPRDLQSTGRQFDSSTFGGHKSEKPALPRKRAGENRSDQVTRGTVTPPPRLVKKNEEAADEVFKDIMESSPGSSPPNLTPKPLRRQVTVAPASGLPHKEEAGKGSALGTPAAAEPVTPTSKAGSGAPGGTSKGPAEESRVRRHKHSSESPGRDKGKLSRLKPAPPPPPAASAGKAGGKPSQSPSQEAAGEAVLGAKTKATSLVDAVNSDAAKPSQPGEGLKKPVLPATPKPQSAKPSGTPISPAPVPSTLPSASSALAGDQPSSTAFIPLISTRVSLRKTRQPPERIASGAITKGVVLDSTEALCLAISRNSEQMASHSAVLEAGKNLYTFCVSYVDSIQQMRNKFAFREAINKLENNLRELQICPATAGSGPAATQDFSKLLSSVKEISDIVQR", "assay": "Inhibition of recombinant human ABL1 at 1 uM using Ulight-TK peptide as substrate measured after 30 mins in presence of ATP by LANCE assay relative to control"}, "[10]": {"assay": "Metabolic stability in human liver microsomes assessed as parent compound remaining after 240 mins by LC-MS analysis relative to control", "format": "ADME, Microsome", "settings": "read-out: Stability"}, "[11]": {"molecular_target": "Fibroblast growth factor receptor 1 (Homo sapiens) (UniProt P11362)", "assay": "Inhibition of human recombinant FGFR at 1 uM using Ulight-CAGAGAIETDKEYYTVKD as substrate measured after 60 mins in presence of ATP by LANCE assay relative to control", "outline": "as §1"}, "[12]": {"molecular_target": "Calcium/calmodulin-dependent protein kinase type II subunit alpha (Homo sapiens) (UniProt Q9UQM7)", "sequence (Q9UQM7 whole entry)": "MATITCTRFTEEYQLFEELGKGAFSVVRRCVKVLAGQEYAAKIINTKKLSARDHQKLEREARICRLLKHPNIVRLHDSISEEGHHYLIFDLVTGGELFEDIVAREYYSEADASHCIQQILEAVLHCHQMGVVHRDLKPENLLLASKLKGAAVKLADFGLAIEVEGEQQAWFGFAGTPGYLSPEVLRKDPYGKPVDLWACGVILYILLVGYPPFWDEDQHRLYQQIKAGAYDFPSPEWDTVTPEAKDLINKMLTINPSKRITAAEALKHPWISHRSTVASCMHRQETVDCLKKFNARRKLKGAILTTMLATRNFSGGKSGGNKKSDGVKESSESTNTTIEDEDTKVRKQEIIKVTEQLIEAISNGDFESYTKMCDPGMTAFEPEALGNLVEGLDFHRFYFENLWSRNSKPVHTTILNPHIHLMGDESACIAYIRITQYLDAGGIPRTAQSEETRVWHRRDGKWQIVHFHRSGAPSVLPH", "assay": "Inhibition of human recombinant CAMKA2A at 1 uM using Ulight-CGSGSGRPRTSSFAEG as substrate measured after 30 mins by LANCE assay relative to control", "outline": "as §1"}, "[13]": {"molecular_target": "Proto-oncogene tyrosine-protein kinase Src (Homo sapiens) (UniProt P12931)", "sequence (P12931 2-536 limits assumed)": "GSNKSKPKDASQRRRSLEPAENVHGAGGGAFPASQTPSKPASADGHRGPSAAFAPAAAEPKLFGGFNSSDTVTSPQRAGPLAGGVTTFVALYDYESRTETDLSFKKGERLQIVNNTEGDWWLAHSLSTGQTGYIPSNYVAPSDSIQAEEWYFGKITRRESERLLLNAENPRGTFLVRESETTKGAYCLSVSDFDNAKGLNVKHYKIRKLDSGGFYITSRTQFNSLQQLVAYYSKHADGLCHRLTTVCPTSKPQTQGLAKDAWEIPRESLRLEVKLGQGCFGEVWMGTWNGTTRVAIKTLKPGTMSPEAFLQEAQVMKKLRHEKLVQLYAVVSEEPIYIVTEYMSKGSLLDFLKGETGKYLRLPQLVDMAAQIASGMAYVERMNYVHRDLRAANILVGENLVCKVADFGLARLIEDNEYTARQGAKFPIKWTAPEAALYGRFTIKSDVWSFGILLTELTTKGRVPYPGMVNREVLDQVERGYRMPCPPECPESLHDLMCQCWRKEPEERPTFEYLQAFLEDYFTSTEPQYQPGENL", "assay": "Inhibition of human recombinant SRC at 1 uM using Ulight-Poly GAT[EAY(1:1:1)]n as substrate measured after 10 mins in presence of ATP by LANCE assay relative to control", "outline": "as §1"}, "[14]": {"molecular_target": "Mitogen-activated protein kinase 14 (Homo sapiens, UniProt Q16539)", "sequence (Q16539 whole entry)": "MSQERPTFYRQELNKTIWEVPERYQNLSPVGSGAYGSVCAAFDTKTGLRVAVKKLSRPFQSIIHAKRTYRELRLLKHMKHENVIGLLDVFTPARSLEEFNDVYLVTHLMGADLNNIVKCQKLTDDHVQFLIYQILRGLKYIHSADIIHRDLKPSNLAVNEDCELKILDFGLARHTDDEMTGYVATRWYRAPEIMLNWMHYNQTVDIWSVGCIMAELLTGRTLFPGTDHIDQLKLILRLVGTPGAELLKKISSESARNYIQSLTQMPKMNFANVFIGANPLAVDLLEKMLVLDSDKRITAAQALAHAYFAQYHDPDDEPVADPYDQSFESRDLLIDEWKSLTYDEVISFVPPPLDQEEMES", "assay": "Inhibition of human recombinant SAPK2A at 1 uM using Ulight-CFFKNIVTPRTPPPSQGK-amide as substrate measured after 30 mins in presence of ATP by LANCE assay relative to control", "outline": "as §1"}, "[15]": {"molecular_target": "Serine/threonine-protein kinase PLK1 (Homo sapiens) (UniProt P53350)", "assay": "Inhibition of human recombinant PLK1 at 1 uM using Ulight-FLGFTYVAP as substrate measured after 60 mins in presence of ATP by LANCE assay relative to control", "outline": "as §1"}, "[16]": {"assay": "Solubility of the compound in PBS buffer at pH 7.8 after 1 hr by HPLC analysis", "format": "physicochemical"}, "[17]": {"molecular_target": "T1, Glycogen synthase kinase-3 beta", "assay": "Competitive inhibition of human recombinant full length GSK3beta using YRRAAVPPSPSLSRHSSPHQ(pS)EDEEE as substrate preincubated with enzyme for 10 mins followed by substrate and 500 uM ATP addition measured after 60 mins by ADP-Glo luminescence assay", "outline": "as §2, with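 “Recombinant human GSK3β at 0.58 ng/µL with 0.2 µg/µL substrate G50-58; ATP at 25 µM, 100 µM or 500 µM, each as its line states. Compounds” for “Compounds”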"}, "[18]": {"molecular_target": "Serine/threonine-protein kinase pim-2 (Homo sapiens) (UniProt Q9P1W9)", "assay": "Inhibition of human recombinant PIM2 at 1 uM using CREBtide as substrate measured after 60 mins in presence of ATP by LANCE assay relative to control", "outline": "as §1"}, "[19]": {"molecular_target": "Inhibitor of nuclear factor kappa-B kinase subunit alpha (Homo sapiens) (UniProt O15111)", "sequence (O15111 whole entry)": "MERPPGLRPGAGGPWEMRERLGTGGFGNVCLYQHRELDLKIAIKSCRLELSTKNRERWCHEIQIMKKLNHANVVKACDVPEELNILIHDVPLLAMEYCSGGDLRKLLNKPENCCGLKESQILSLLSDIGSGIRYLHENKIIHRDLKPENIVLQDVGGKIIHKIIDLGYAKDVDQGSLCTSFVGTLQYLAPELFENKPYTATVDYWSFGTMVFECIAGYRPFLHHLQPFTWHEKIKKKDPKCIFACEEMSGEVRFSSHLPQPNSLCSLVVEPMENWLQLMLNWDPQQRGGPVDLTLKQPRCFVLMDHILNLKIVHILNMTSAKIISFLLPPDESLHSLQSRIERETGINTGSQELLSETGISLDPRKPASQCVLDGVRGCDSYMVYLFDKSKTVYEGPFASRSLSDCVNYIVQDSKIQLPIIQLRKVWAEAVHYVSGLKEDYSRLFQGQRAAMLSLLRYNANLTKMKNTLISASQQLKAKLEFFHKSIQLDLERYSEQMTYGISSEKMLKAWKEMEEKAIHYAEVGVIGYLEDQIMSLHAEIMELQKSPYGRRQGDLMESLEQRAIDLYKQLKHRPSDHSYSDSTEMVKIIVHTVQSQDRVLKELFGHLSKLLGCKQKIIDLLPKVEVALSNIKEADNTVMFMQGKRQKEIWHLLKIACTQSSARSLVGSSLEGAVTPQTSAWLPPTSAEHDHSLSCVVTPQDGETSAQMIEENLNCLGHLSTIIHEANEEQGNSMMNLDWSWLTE", "assay": "Inhibition of human recombinant IKKalpha at 1 uM using Ulight-IKappaB-alpha as substrate measured after 30 mins in presence of ATP by LANCE assay relative to control", "outline": "as §1"}, "[20]": {"molecular_target": "Glycogen synthase kinase-3 alpha (Homo sapiens, UniProt P49840)", "assay": "Inhibition of human recombinant full length GSK3alpha using YRRAAVPPSPSLSRHSSPHQ(pS)EDEEE as substrate preincubated with enzyme for 10 mins followed by substrate and 25 uM ATP addition measured after 60 mins by ADP-Glo luminescence assay", "outline": "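Recombinant human GSK3α at 0.50 ng/µL, 25 µM ATP, 0.2 µg/µL substrate G50-58, serial compound dilutions. Kinase was preincubated with compound 10 min at rt, then run 60 min at rt after substrate/ATP addition. ADP-Glo reagent 60 min, detection reagent 30 min, luminescence read. Uninhibited-kinase and ATP/substrate-only controls were included.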"}, "[21]": {"assay": "Metabolic stability in human liver microsomes assessed as parent compound remaining after 60 mins by LC-MS analysis relative to control", "format": "ADME, Microsome", "settings": "read-out: Stability"}}, "data": [{"molecule": "CCc1nc(-c2ccc(F)cc2)c(-c2ccnc(NC(=O)C3CC3)c2)[nH]1", "values": [{"measurement": "inhibition", "setting": "[1]", "value": 10.6, "unit": "%"}, {"measurement": "inhibition", "setting": "[2]", "value": 10.7, "unit": "%"}, {"measurement": "inhibition", "setting": "[3]", "value": 74.4, "unit": "%"}, {"measurement": "IC50", "setting": "[4]", "value": "35 to 45.6", "unit": "nM"}, {"measurement": "inhibition", "setting": "[5]", "value": 2.96, "unit": "%"}, {"measurement": "inhibition", "setting": "[6]", "value": -4.86, "unit": "%"}, {"measurement": "Ratio", "setting": "[7]", "value": 2.5}, {"measurement": "inhibition", "setting": "[8]", "value": 54.9, "unit": "%"}, {"measurement": "inhibition at 10 µM", "setting": "CYP2C9", "value": 83.6, "unit": "%"}, {"measurement": "inhibition", "setting": "[9]", "value": 91.5, "unit": "%"}, {"measurement": "remaining at 4 h", "setting": "[10]", "value": 98.3, "unit": "%"}, {"measurement": "inhibition", "setting": "[11]", "value": 47, "unit": "%"}, {"measurement": "inhibition", "setting": "[12]", "value": -2.55, "unit": "%"}, {"measurement": "inhibition", "setting": "[13]", "value": 51.6, "unit": "%"}, {"measurement": "inhibition", "setting": "[14]", "value": 93.6, "unit": "%"}, {"measurement": "inhibition", "setting": "[15]", "value": 2.78, "unit": "%"}, {"measurement": "solubility at 1 h", "setting": "[16]", "value": 155, "unit": "µg/mL"}, {"measurement": "IC50", "setting": "[17]", "value": 492, "unit": "nM"}, {"measurement": "inhibition", "setting": "[18]", "value": -0.24, "unit": "%"}, {"measurement": "inhibition", "setting": "[19]", "value": -2.16, "unit": "%"}, {"measurement": "IC50", "setting": "[20]", "value": 301, "unit": "nM"}, {"measurement": "remaining at 1 h", "setting": "[21]", "value": 95.2, "unit": "%"}]}]}
